Assays:
CYP2C19 = CYP2C19 (Homo sapiens, UniProt P33261); assay: Reversible inhibition of CYP2C19 in human liver microsomes at 10 uM after 20 mins in presence of NADPH by LC-MS/MS analysis; assay type: ADME; details: liver microsomes
[1] = AUC (0 to 24 hrs) in Sprague-Dawley rat plasma at 6 mg/kg, po by UPLC-MS/MS analysis; assay type: ADME, organism-based; set-up: dose 6 mg/kg, time < 24 hr, route oral
In short: (§1)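 Male Sprague-Dawley rats (180-220 g) were fasted overnight with free access to water. Dosing was intravenous (n=2) or oral at 6 mg/kg (n=3). Heparinized blood was drawn from 0 to 1440 min. Plasma was frozen at -20°C, then precipitated with acetonitrile containing internal standard, centrifuged and analysed by UPLC-MS/MS.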

CYP2D6 = CYP2D6 (Homo sapiens, UniProt P10635); assay: Time dependent irreversible inhibition of CYP2D6 in human liver microsomes at 10 uM preincubated with compound followed by NADPH addition by LC-MS/MS analysis; assay type: ADME; details: liver microsomes
In short: (§2)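 HLM (0.2 mg/ml) with 10 µM compound were preincubated 0, 5, 10 or 20 min at 37°C with 1 mM NADPH or PBS. Substrate cocktail (halved concentrations) plus NADPH was then added for 10 min. Metabolites were measured by LC-MS/MS. Kobs is the slope of relative activity versus preincubation time.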

[2] = biological target: Insulin-like growth factor 1 receptor (Homo sapiens, UniProt P08069); assay: Inhibition of IGF1R (unknown origin) using FAM-labeled peptide as substrate preincubated for 5 to 10 mins followed by substrate/ATP addition measured after 30 to 60 mins by mobility shift assay
In short: (§3)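 Caliper mobility-shift assay with FAM-labeled peptide substrate. Buffer: 50 mM HEPES pH 7.5, 0.0015% Brij-35, 10 mM MgCl2, 2 mM DTT, with kinase-specific enzyme levels. […] Incubation was 30-60 min at 28°C, stopped with EDTA buffer. Read-out was % conversion.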

CYP3A4 = CYP3A4 (Homo sapiens, UniProt P08684); assay: Reversible inhibition of CYP3A4 in human liver microsomes at 10 uM after 20 mins in presence of NADPH by LC-MS/MS analysis; assay type: ADME; details: liver microsomes
[3] = biological target: Tyrosine-protein kinase receptor UFO (Homo sapiens, UniProt P30530); assay: Inhibition of Axl (unknown origin) using FAM-labeled peptide as substrate preincubated for 5 to 10 mins followed by substrate/ATP addition measured after 30 to 60 mins by mobility shift assay; in short: as §3
Mus musculus [4] = assay: Toxicity in BALB/c athymic nude mouse xenografted with human NCI-H1993 cells assessed as apparent toxicity parameters at 0.1 to 10 mg/kg, po administered once daily for 3 weeks; assay type: organism-based; details: in vivo, 504 h
SNU-5 = assay: Growth inhibition of human SNU5 cells after 72 hrs by CCK-8 assay; assay type: functional, cell-based; details: snu-5
[5] = Drug recovery in human liver microsomes at 1 uM measured after 30 mins by LC-MS/MS analysis; assay type: ADME, microsome; details: liver microsomes, read-out: Drug recovery
In short: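 Liver microsomes (0.5 mg/ml) were incubated with 1 µM compound at 37°C in 100 mM phosphate buffer pH 7.4 without NADPH for 30 min. Reactions were quenched with acetonitrile/tinidazole internal standard and analysed by LC-MS/MS. Recovery (%) was taken from the compound/internal standard peak area ratio.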

[6] = biological target: Epidermal growth factor receptor (Homo sapiens, UniProt P00533, T790M); assay: Inhibition of EGFR T790M mutant (unknown origin) using FAM-labeled peptide as substrate preincubated for 5 to 10 mins followed by substrate/ATP addition measured after 30 to 60 mins by mobility shift assay; in short: as §3
Mus musculus [7] = assay: Toxicity in BALB/c athymic nude mouse xenografted with human NCI-H1993 cells assessed as body weight loss at 0.1 to 10 mg/kg, po administered once daily for 3 weeks; assay type: organism-based; details: in vivo, 504 h
In short: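 Female/male BALB/c nude mice (5-6 weeks, SPF). NCI-H1993 cells (7×10^6 in 140 µL) or SNU-5 cells (6×10^6 in 200 µL) injected s.c. into the right flank. Dosing started at mean tumour volume 150-250 mm³ (NCI-H1993) or 100-200 mm³ (SNU-5). Randomized, n = 7 (NCI-H1993) or 6 (SNU-5) per group. Oral dosing once daily; vehicle controls. Body weight and signs of toxicity monitored during treatment.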

CYP1A2 = biological target: T1, CYP1A2 (Homo sapiens, UniProt P05177); assay: Reversible inhibition of CYP1A2 in human liver microsomes at 10 uM after 20 mins in presence of NADPH by LC-MS/MS analysis; assay type: ADME
T1 sequence (P05177 whole entry): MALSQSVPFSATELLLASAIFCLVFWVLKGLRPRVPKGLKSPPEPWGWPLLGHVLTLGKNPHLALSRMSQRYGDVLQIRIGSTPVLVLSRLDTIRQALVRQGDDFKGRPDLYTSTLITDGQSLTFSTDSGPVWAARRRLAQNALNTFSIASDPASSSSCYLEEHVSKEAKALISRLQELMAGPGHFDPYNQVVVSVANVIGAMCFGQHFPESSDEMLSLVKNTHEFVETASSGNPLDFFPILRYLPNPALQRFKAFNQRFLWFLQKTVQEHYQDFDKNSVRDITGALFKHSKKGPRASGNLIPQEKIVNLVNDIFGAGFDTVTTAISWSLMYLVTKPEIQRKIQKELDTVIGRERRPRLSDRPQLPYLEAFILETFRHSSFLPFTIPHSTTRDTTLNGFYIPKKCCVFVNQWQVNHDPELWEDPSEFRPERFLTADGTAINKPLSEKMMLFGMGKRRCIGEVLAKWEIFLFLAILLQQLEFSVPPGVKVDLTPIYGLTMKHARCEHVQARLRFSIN

CYP2C9 [8] = biological target: T2, CYP2C9 (Homo sapiens, UniProt P11712); assay: Time dependent irreversible inhibition of CYP2C9 in human liver microsomes at 10 uM preincubated with compound followed by NADPH addition by LC-MS/MS analysis; assay type: ADME; details: liver microsomes; in short: as §2
[9] = Half life in Sprague-Dawley rat plasma at 1 mg/kg, iv by UPLC-MS/MS analysis; assay type: ADME, organism-based; in short: as §1
CYP2C9 [10] = biological target: T2, CYP2C9; assay: Reversible inhibition of CYP2C9 in human liver microsomes at 10 uM after 20 mins by in presence of NADPH LC-MS/MS analysis; assay type: ADME; details: liver microsomes
[11] = biological target: Macrophage-stimulating protein receptor (Homo sapiens, UniProt Q04912); assay: Inhibition of RON (unknown origin) using FAM-labeled peptide as substrate preincubated for 5 to 10 mins followed by substrate/ATP addition measured after 30 to 60 mins by mobility shift assay; in short: as §3
[12] = Intrinsic clearance in rat liver microsomes assessed per mg protein at 1 uM preincubated for 5 mins followed by NADPH addition measured after 5 to 30 mins by LC-MS/MS analysis; assay type: ADME, microsome; details: read-out: CLH
In short: (§4)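 Microsomes (0.5 mg/ml) with 1 µM compound were preincubated 5 min at 37°C in 100 mM phosphate buffer pH 7.4, then started with 1 mM NADPH. Samples were taken at 0, 5, 10 and 30 min, quenched with acetonitrile/tinidazole and run by LC-MS/MS. CLint = k / microsomal protein concentration. Midazolam was the positive control.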

[13] = Intrinsic clearance in human liver microsomes assessed per mg protein at 1 uM preincubated for 5 mins followed by NADPH addition measured after 5 to 30 mins by LC-MS/MS analysis; assay type: ADME, microsome; details: read-out: CLH; in short: as §4

T2 sequence (P11712 whole entry): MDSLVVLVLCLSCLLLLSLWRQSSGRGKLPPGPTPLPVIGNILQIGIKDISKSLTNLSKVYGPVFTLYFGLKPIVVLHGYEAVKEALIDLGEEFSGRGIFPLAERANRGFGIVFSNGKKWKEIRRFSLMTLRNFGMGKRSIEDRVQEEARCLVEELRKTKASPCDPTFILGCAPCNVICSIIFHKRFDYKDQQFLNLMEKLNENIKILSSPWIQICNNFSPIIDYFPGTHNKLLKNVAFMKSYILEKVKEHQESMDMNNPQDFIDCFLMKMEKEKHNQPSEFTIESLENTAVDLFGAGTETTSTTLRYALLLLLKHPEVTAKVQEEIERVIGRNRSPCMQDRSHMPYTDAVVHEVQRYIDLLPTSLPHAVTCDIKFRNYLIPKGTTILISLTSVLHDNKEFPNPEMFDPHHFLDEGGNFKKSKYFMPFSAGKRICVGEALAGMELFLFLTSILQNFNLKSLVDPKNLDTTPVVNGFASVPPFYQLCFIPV
Sequence of Macrophage-stimulating protein receptor (Q04912 25-304 limits assumed): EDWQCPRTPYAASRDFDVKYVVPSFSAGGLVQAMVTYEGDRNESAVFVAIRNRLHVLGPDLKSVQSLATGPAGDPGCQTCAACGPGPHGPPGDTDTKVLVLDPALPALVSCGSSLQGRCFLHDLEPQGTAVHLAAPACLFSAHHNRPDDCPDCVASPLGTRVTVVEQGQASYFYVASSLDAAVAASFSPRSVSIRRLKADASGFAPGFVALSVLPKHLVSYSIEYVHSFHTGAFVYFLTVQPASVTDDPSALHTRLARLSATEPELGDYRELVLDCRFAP
Sequence of Macrophage-stimulating protein receptor (Q04912 310-1400 limits assumed): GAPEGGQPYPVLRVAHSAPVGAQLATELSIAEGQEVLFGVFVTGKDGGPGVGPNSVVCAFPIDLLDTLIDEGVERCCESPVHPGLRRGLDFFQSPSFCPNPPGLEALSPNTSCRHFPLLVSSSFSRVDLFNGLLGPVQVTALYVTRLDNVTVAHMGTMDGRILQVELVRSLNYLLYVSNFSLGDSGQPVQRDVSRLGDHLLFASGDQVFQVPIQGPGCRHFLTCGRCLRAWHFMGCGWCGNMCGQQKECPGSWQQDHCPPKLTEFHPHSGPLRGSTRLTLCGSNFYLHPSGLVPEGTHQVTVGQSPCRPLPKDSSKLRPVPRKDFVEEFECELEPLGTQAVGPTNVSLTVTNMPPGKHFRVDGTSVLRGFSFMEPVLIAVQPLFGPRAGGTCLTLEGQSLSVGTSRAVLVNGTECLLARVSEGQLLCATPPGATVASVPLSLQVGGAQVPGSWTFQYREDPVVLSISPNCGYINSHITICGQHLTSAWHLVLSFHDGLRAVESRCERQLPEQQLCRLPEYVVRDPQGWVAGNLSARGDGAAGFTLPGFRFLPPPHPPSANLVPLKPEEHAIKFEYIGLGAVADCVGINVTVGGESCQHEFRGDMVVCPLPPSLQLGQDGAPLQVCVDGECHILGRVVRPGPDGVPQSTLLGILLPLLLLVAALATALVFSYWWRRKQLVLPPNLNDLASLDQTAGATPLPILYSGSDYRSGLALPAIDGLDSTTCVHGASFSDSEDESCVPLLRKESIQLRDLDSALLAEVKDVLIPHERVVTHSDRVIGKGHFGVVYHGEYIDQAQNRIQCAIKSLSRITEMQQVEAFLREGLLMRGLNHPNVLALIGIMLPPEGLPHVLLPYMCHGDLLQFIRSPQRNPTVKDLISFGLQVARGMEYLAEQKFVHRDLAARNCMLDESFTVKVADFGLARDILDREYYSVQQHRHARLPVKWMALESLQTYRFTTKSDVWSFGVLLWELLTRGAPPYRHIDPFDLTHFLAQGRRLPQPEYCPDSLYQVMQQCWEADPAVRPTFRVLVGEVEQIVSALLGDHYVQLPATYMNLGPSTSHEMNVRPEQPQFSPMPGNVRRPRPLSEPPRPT
Sequence of Tyrosine-protein kinase receptor UFO (P30530 whole entry): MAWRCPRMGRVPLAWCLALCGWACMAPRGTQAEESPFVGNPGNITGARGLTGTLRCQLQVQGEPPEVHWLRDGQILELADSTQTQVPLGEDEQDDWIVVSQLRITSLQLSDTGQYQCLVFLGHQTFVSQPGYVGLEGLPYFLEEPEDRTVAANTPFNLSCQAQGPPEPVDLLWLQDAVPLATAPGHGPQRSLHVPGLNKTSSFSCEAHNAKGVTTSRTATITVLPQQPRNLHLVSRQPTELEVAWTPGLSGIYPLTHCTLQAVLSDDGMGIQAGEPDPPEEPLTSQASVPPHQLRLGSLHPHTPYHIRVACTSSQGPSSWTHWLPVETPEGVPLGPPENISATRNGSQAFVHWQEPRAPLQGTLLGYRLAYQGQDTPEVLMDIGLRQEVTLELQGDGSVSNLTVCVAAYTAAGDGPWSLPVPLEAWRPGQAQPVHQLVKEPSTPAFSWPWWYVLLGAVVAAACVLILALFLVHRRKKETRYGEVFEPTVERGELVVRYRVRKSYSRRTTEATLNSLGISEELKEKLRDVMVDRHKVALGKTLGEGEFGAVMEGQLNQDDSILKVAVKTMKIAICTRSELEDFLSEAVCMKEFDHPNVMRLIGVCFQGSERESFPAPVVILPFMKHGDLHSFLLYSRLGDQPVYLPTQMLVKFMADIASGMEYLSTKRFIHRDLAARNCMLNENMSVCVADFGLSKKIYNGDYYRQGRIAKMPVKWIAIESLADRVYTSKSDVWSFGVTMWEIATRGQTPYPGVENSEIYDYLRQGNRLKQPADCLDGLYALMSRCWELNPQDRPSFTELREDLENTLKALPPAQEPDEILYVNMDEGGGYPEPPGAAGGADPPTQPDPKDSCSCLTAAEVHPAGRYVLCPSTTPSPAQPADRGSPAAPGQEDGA
Sequence of Insulin-like growth factor 1 receptor (P08069 31-736 limits assumed): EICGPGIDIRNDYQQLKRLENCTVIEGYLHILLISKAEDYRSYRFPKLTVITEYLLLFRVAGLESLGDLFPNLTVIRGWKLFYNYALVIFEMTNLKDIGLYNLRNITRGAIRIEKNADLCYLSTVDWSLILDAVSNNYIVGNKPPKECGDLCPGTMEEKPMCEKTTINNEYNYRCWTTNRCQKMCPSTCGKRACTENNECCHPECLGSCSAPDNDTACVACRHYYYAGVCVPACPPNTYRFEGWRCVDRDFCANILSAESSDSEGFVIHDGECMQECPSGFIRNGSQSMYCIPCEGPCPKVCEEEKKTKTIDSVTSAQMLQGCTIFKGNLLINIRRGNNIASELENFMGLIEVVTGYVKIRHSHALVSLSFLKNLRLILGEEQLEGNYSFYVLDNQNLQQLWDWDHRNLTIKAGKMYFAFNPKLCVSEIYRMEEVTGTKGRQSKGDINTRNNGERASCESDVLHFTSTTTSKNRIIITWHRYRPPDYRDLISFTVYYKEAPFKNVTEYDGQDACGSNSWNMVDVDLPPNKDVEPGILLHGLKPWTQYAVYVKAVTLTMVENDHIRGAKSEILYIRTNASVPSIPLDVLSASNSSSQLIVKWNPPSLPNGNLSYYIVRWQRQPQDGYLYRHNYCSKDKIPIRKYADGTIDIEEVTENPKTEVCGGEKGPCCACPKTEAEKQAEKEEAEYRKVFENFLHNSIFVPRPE
Sequence of Insulin-like growth factor 1 receptor (P08069 741-1367 limits assumed): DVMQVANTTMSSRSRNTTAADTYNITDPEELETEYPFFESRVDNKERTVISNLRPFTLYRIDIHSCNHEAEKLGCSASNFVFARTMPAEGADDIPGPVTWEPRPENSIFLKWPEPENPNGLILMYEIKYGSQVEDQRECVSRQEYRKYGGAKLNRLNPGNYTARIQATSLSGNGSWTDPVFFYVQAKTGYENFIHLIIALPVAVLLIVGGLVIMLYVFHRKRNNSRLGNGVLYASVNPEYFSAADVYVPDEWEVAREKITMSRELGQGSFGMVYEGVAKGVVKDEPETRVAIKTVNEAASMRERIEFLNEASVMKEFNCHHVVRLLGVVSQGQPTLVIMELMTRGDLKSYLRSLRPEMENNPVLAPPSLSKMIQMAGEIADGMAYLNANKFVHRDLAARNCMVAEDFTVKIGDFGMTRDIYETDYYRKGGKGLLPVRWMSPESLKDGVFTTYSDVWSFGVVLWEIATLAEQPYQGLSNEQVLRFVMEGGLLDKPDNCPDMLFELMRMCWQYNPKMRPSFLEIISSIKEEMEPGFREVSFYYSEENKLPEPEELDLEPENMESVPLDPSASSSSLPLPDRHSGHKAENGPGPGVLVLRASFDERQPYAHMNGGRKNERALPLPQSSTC
Sequence of CYP3A4 (P08684 whole entry): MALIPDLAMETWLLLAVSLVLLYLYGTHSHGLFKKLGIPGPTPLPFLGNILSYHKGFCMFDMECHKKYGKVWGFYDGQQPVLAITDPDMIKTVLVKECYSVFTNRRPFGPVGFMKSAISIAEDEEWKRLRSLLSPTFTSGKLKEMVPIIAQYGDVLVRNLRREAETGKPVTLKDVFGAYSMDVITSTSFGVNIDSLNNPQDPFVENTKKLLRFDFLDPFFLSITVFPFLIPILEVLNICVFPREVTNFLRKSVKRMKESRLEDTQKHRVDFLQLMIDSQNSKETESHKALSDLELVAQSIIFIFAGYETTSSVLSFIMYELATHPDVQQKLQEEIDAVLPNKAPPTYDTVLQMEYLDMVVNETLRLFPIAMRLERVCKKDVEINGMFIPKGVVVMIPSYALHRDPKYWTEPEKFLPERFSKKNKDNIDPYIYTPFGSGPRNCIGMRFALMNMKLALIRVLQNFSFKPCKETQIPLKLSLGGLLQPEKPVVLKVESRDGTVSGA

CC(c1cc2cc(-c3cnn(C)c3)cnc2cc1F)n1nnc2ncc(-c3cnn(CCO)c3)nc21 (stereo in doubt; 14)
inhibition at 20 min, 10 µM (CYP2C19): < 50%
AUC(0-t) at 24 h [1]: 1250 ng·h/mL
inhibition at 10 µM (CYP2D6): < 50%
IC50 [2]: > 30000 nM
inhibition at 20 min, 10 µM (CYP3A4): < 50%
IC50 [3]: 1080 nM
Activity (Mus musculus [4]): Non-Toxic
IC50 (SNU-5): 2 nM
remaining at 0.5 h, 1 µM [5]: 95%
IC50 [6]: > 30000 nM
Activity (Mus musculus [7]): Non-Toxic
inhibition at 20 min, 10 µM (CYP1A2): < 50%
inhibition at 10 µM (CYP2C9 [8]): < 50%
half-life [9]: 3.7 h
inhibition at 20 min, 10 µM (CYP2C9 [10]): < 50%
IC50 [11]: 731 nM
microsomal CLint at 1 µM [12]: 5 µL/min/mg
microsomal CLint at 1 µM [13]: 5 µL/min/mg

Source: ChEMBL document CHEMBL4020721 (Eur J Med Chem, 2017)
